pIC50: −log10 of the molar value. ≈ marks a conversion by molar mass, not a printed value.
Columns and labels:
[1] = biological target: T1, Amine oxidase [flavin-containing] A (Rattus norvegicus, UniProt P21396); experiment: Inhibition of Monoamine oxidase A from rat liver mitochondria
T1 sequence (P21396 whole entry): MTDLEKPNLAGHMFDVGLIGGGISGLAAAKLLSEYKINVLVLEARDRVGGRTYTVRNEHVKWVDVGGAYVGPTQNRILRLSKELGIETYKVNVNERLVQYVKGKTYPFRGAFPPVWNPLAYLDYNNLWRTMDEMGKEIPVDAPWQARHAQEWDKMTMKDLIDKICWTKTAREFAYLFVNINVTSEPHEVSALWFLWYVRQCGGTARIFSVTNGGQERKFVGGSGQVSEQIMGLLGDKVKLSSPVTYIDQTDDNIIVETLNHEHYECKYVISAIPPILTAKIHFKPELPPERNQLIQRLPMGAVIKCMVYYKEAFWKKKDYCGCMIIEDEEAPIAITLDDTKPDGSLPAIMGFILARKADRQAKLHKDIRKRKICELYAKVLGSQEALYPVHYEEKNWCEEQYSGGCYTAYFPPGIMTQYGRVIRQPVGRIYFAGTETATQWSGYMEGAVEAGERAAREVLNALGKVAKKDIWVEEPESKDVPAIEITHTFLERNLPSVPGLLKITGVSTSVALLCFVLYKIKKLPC
Method in brief: (§1)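 Rat liver mitochondria from differential centrifugation, in 50 mM phosphate buffer pH 7.4. Preincubated with inhibitor (10⁻⁸–10⁻³ or 10⁻⁴ M) for 60 min at 37 °C. MAO-A activity measured radiometrically as ¹⁴C-aldehyde formed from 0.1 mM [¹⁴C]-5-hydroxytryptamine creatinine sulfate; IC50 reported.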

[2] = biological target: T2, Amine oxidase [flavin-containing] B (Rattus norvegicus, UniProt P19643); experiment: Inhibitory activity against Monoamine oxidase B isolated from rat liver mitochondria using [14C]phenylethylamine; NI denotes no inhibition at 1000 uM
T2 sequence (P19643 whole entry): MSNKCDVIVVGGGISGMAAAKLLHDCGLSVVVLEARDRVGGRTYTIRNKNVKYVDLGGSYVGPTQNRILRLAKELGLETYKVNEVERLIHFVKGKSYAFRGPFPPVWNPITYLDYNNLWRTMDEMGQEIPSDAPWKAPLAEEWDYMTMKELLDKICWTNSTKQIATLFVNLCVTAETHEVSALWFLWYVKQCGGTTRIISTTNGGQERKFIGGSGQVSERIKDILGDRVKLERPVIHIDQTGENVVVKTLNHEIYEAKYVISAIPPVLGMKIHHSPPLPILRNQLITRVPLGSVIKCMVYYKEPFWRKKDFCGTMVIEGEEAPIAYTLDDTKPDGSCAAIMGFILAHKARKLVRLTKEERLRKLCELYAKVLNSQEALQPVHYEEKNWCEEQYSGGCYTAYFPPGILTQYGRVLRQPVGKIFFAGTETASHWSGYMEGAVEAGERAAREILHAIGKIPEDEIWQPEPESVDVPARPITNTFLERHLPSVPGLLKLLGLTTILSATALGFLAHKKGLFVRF
Method in brief: (§2)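 Rat liver mitochondria from differential centrifugation, in 50 mM phosphate buffer pH 7.4. Preincubated with inhibitor (10⁻⁸–10⁻³ or 10⁻⁴ M) for 60 min at 37 °C. MAO-B activity measured radiometrically as ¹⁴C-aldehyde formed from 10 μM [¹⁴C]-phenylethylamine; IC50 reported.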

[3] = tested on: Mycobacterium tuberculosis; experiment: In vitro inhibition of Mycobacterium tuberculosis H37Rv, determined at 0.2 ug/mL; type: functional
Method in brief: (§3)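 M. tuberculosis H37Rv (Pasteur) grown twice for 1 week each in Dubos broth at 37 °C, washed, then filtered to remove clumps. 25 × 10⁴ CFU per well in RPMI 1640 with 5 mM HEPES, 2 mM L-glutamine and 2% FBS. Compound added from DMSO stock; 5,6-[³H]-uracil added at 24 h, then 18 h at 37 °C.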

[4] = tested on: Mycobacterium tuberculosis; experiment: In vitro inhibition of Mycobacterium tuberculosis H37Rv, determined at 2 ug/mL; type: functional; method in brief: as §3
[5] = tested on: Mycobacterium tuberculosis; experiment: In vitro inhibition of Mycobacterium tuberculosis H37Rv, determined at 20 ug/mL; type: functional; method in brief: as §3
[6] = biological target: T2, Amine oxidase [flavin-containing] B; experiment: Inhibition of Monoamine oxidase B from rat liver mitochondria; method in brief: as §2
[7] = tested on: Mycobacterium tuberculosis; experiment: Minimal inhibitory activity of compound against Mycobacterium tuberculosis H37Rv; type: functional
Method in brief: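 Same H37Rv [³H]-uracil incorporation assay: compound at final 20, 2.0 and 0.2 μg/mL, 24 h, then 1 μCi 5,6-[³H]-uracil for 18 h at 37 °C, harvested on filters, scintillation counted, triplicate. MIC50 is the concentration giving 50% reduction in cpm versus drug-free plate at the same bacterial dilution.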

[8] = biological target: T1, Amine oxidase [flavin-containing] A; experiment: Inhibitory activity of compound against Monoamine oxidase A isolated from rat liver mitochondria using [14C]5-HT creatinine sulfate; NI denotes no inhibition at 1000 uM; method in brief: as §1

| SMILES | pIC50 [1] | IC50 [2] | inhibition at 0.2 µg/mL [3] [%] | inhibition at 2 µg/mL [4] [%] | inhibition at 20 µg/mL [5] [%] | pIC50 [6] | MIC50 [7] [µg/mL] | IC50 [8] |
| --- | --- | --- | --- | --- | --- | --- | --- | --- |
| Nc1[nH]nc2c3ccccc3nc-2c1-c1ccccc1Cl | 3.50 | No inhibition | 0 | 0 | 35 |  |  |  |
| Oc1[nH]nc2c3ccccc3nc-2c1-c1ccccc1 |  |  |  |  | 0 |  |  |  |
| CC(=O)N(C(C)=O)c1nnc2c3ccccc3n(C)c2c1-c1ccccc1 |  |  |  |  | 0 |  |  |  |
| Cn1c2ccccc2c2nnc(NC=O)c(-c3ccccc3)c21 |  |  |  |  | 0 |  |  |  |
| Cn1c2ccccc2c2nnc(O)c(-c3ccccc3)c21 |  |  |  |  | 0 |  |  |  |
| CN(C)c1ccc(-c2c3nc4ccccc4c-3n[nH]c2N)cc1 | 4.10 |  | 5.2 | 10 | 66 | ~3.00 |  |  |
| Cn1c2ccc(Br)cc2c2nnc(N)c(-c3ccccc3)c21 |  |  | 0 | 0 | 54.2 |  |  |  |
| CC(C)c1ccc(-c2c(N)nnc3c4cc(Br)ccc4n(C)c23)cc1 |  |  | 0 | 0 | 60.7 |  | 17.1 (≈ 43.3 µM) |  |
| CCn1c2ccccc2c2nnc(N)c(-c3ccccc3Cl)c21 | ~3.00 |  | 0 | 0 | 15.9 | ~3.00 |  |  |
| CCn1c2ccccc2c2nnc(N)c(-c3ccc(C(C)C)cc3)c21 | 4.00 |  | 0 | 10.5 | 94.3 | 4.80 | 10.5 (≈ 31.7 µM) |  |
| CCCn1c2ccccc2c2nnc(N)c(-c3ccc(C(C)C)cc3)c21 |  |  | 0 | 0 | 20 |  |  |  |
| CC(C)c1ccc(-c2c3nc4ccccc4c-3n[nH]c2N)cc1 | < 3.00 |  | 8.7 | 32.9 | 61.9 | < 3.00 | 12.6 (≈ 41.8 µM) |  |
| Cn1c2ccccc2c2nnc(N)c(-c3ccccc3)c21 | 4.55 |  | 2.3 | 25.5 | 40.2 | ~3.00 |  |  |
| CC(C)c1ccc(-c2c(N3C(=O)c4ccccc4C3=O)nnc3c4ccccc4n(C)c23)cc1 |  |  |  |  | 0 |  |  |  |
| Nc1nnc2c([nH]c3ccccc32)c1-c1ccccc1 |  | No inhibition | 2.3 | 25.5 | 28.5 |  |  | No inhibition |
| NNC(=O)c1ccncc1 [ISONIAZID] |  |  | 49.7 | 59.1 | 68.7 |  | 0.25 (≈ 1.82 µM) |  |
| Cc1ccc2c(c1)c1nnc(N)c(-c3ccc(C(C)C)cc3)c1n2C |  |  | 0 | 0 | 40.5 |  |  |  |
| Nc1[nH]nc2c3ccccc3nc-2c1-c1ccc(F)cc1 |  | No inhibition | 0 | 0 | 35.1 |  |  | No inhibition |
